Screening data: PubChem, several laboratories
Shown are actives, neighbours in structure and some others; about 5.4% of the full set was active somewhere.
T cruzi inh – T. cruzi replication inhibition. T. cruzi beta-gal in NIH3T3, luminescence, 90 h. inhibition, % (test concentration not listed). actives 1.4% (n = 300,000);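 active means mean inhibition across valid replicates above about 55%, limit read from the data; inconclusive means mean below that limit but half or more replicates reach it; inactive means mean below it, under half of replicates reach it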;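 further: signal also drops with host cell toxicity which is not excluded here; 0% = plate median of DMSO wells and 100% = zero luminescence signal; higher percent means less beta-gal luminescence so fewer parasites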
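Read-out: Parasite load inhibition, % | Test system: Mouse NIH/3T3 fibroblasts infected with β-gal-expressing T. cruzi Tulahuen C4 | Amount: 5,000 cells/well | Medium: DMEM, 2% fetal bovine serum | Signal: GalScreen β-gal luminescence, detergent lysis, 60 min | Timing: 3 h attach, ≥90 h co-culture | Also added: Tulahuen C4 trypomastigotes, 5000/well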
aSyn UTR inh – MLPCN primary screen, SNCA 5' untranslated region; inhibition, % (tested at 7.5 µM); actives 0.82% (n = 300,000); alpha-synuclein 5'UTR reporter, inhibitor activity; AID 1813; in the data active means inhibition above about 60%; inconclusive means no clear call, values can overlap the other calls;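 further: H4 neuroglioblastoma cells stably carrying SNCA 5'UTR luciferase fusion; 0% = DMSO wells and 100% = positive control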
CSC inhib – cancer stem cell inhibition | cancer stem cell-like cells viability, luminescence | inhibition, % at 7.5 µM | actives 1.1% (n = 300,000) | AID 2717; in the data active means inhibition above about 75%; inconclusive means no clear call, values can overlap the other calls; tested in HMLE shEcad cells
Mdm2 MdmX PPI – disrupts the human Mdm2-MdmX interaction; O15151+Q00987; SaOS-2 split-luciferase Mdm2/MdmX complementation, luminescence; inhibition, % at 8 µM; actives 3% (n = 330,000);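 active means inhibition of at least 50% at 8 µM in the primary screen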
Target sequence (O15151 whole entry, looked up): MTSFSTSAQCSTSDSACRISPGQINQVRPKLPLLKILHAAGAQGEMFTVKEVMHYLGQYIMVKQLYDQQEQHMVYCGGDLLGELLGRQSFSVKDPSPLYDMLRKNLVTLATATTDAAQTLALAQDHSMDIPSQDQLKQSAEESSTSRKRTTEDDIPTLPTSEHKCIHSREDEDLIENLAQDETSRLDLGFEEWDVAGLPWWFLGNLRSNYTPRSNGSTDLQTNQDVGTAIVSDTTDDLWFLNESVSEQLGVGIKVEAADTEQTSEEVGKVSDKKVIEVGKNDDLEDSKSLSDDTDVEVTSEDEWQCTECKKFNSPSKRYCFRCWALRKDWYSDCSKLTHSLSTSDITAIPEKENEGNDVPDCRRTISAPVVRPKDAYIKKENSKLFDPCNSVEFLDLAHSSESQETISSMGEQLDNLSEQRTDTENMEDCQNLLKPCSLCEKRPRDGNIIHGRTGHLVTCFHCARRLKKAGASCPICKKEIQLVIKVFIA
Target sequence (Q00987 whole entry, looked up): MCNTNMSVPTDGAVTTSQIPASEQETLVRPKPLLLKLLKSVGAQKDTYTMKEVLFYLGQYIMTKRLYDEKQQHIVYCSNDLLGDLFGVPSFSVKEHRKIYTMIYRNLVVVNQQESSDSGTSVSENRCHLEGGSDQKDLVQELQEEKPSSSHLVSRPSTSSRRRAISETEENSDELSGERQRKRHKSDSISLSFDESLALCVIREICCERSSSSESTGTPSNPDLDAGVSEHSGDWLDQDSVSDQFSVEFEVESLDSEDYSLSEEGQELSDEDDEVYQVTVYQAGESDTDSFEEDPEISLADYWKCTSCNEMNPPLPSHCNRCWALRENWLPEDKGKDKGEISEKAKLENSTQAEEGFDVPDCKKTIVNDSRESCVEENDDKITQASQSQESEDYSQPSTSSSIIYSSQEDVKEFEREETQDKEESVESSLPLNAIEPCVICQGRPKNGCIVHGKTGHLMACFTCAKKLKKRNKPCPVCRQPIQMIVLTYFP
SKKanGAS inh – inhibitors of SKKanGAS S. pyogenes growth in kanamycin (SK-promoter or general growth effect) | BacTiter-Glo, 6 h | actives 1.3% (n = 300,000) | inhibition, % at 7.5 µM;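 active means mean replicate score, as percent of positive control median, at least 50; inconclusive means mean below 50 but one replicate at or above 50; inactive means mean and every replicate below 50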;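 further: strain carries kanamycin resistance gene driven by streptokinase promoter and grows in 40 µg/ml kanamycin; loss of luminescence reflects streptokinase promoter inhibition or plain growth inhibition; 0% = median of DMSO wells and 100% = positive control at its reference dose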
Starred values were filed as active, the others as inactive; u = inconclusive; x = no result given.

SMILES | T cruzi inh | aSyn UTR inh | CSC inhib | Mdm2 MdmX PPI | SKKanGAS inh
Cc1ccccc1C(=O)Nc1scc(-c2ccc(Br)cc2)c1C(=O)O | -16.0 | 5.7 | 26.5 | 11.9 | 85.8*
O=C(NCC1CCCN(Cc2ccc3nonc3c2)C1)c1cccc(C(F)(F)F)c1 (configuration not stated) | 57.6* | -2.4 | 10.5 | -23.9 | 4.5
O=C(NC(=S)Nc1ccc(CN2CCOCC2)cc1)c1ccco1 | -2.0 | -117.2 | -17.1 | -16.4 | 6.5
Cc1csc2nc(CSc3nncn3-c3ccccc3)c(Br)n12 | 4.9 | -15.9 | -14.0 | 31.7 | -3.8
CCOC(=O)c1sc(NC(=O)CSc2nc(C)cc(C)n2)c(C#N)c1C | 4.4 | 12.9 | -10.6 | 19.2 | -4.5
Cc1ccccc1-n1cnc2c(sc3nc(N4CCOCC4)c4c(c32)CCCC4)c1=O | 71.3* | 21.0 | 27.7 | 27.2 | 38.0
COC(=O)Nc1nc2ccc(-c3n[nH]c(=O)c4ccccc34)cc2[nH]1 | -29.0 | -8.7 | 103.9* | 12.4 | 1.7
CC(=O)Nc1ccc(S(=O)(=O)N(C)Cc2cnn(C)c2)cc1 | -11.2 | -10.5 | -1.2 | 14.7 | -0.9
COc1cccc(-c2nnc(Nc3nc4c(F)cccc4s3)o2)c1 | -15.9 | -145.4 | 52.9 | 3.8 | 67.6*
CCC(C)c1ccc(NC(=O)Nc2cccnc2)cc1 (configuration not stated) | 5.3 | -155.3 | -6.3 | -66.8 | -19.1
CCCCCOc1ccc(C2C(C(=O)c3ccc(C)o3)=C(O)C(=O)N2c2cc(C)on2)cc1 (configuration not stated) | -0.7 | -24.1 | -2.1 | 18.7 | 81.4*
CCOC(=O)c1oc2ccc(CNC3CCCCC3)c(Cl)c2c1C | 74.1* | -25.4 | x | 25.9 | 4.4
CCOC(=O)c1cnn(-c2nc(-c3ccccc3F)cs2)c1C(F)(F)F | -4.5 | 1.2 | -5.4 | -11.5 | 51.9*
Cc1c(CCC(=O)O)c(=O)oc2cc3oc4c(c3cc12)CCCC4 | 7.8 | 68.0* | -19.5 | -28.6 | 13.6
O=c1c2sc3nc(N4CCOCC4)c4c(c3c2ncn1-c1ccccc1)CCCC4 | 22.3 | 23.7 | x | 26.3 | 25.7
O=S(=O)(Nc1ccc(-n2cccc2)cc1)c1ccc(Cl)c(Cl)c1 | x | x | 83.9* | 6.5 | 49.8*
Cc1csc(NC(=O)c2ccc3ccccc3n2)n1 | -7.0 | -45.7 | -8.1 | -112.7 | 59.8*
COc1ccccc1C1CC(c2ccc(Cl)cc2)Nc2ncnn21 (configuration not stated) | 19.0 | 10.6 | -2.5 | -16.0 | -5.3
O=C1/C(=C\c2ccc(O)c(O)c2)SC(=S)N1Cc1ccccc1 | 3.6 | 11.7 | 104.5* | 39.7 | -1.7
C/C(CCc1ccc2c(c1)OCO2)=N\NC(=O)c1ccccc1Br | 0.3 | -12.1 | -0.8 | 9.5 | -10.1
Cc1cccc(C(=O)OCC(=O)Nc2nnc(-c3ccccc3)o2)c1O | 1.4 | 1.5 | 3.4 | 6.7 | 97.5*
O=C(Nc1ccc(-c2csc(Nc3ccc(Cl)cc3)n2)cc1)c1cccc(C(F)(F)F)c1 | 67.9* | 4.0 | -14.1 | 39.1 | 4.9
CC(Oc1cccc(Cl)c1)C(=O)Nc1ccccc1N1CCCCC1 (configuration not stated) | 21.8 | 27.3 | 36.1 | 2.0 | 73.2*
COc1cccc(OCC(O)CN2CCC(CN3C(=O)c4cccc5cccc(c45)C3=O)CC2)c1 (configuration not stated) | 62.8* | 5.1 | 12.6 | 0.4 | 1.6
N#Cc1ccccc1S(=O)(=O)N1CCNS(=O)(=O)c2ccccc21 | x | x | x | -10.3 | x
SMILES | T cruzi inh | aSyn UTR inh | CSC inhib | Mdm2 MdmX PPI | SKKanGAS inh
COc1ccc(N(CC(=O)NCCC2=CCCCC2)S(C)(=O)=O)cc1 | 2.4 | 3.8 | -18.1 | 4.9 | -7.1
COc1ccccc1C(=O)NN=C1CCN(Cc2ccccc2)CC1 | 3.4 | -72.9 | 4.9 | 1.3 | 3.8
CCC(=O)Nc1cc(-c2nn(C)c(=O)c3ccccc23)ccc1OC | -2.9 | 16.7 | x | 30.7 | 1.6
COc1ccccc1CN1CCCC(CN(CCN(C)C)C(=O)C2CCCC2)C1 (configuration not stated) | 32.6 | 1.3 | -3.0 | 8.7 | 3.9
CC(C)CC(=O)N1CCN(C(=O)CCC2CCCC2)CC1 | x | x | -12.2 | 22.0 | x
C=CCn1c(SCCC)nc2sc3c(c2c1=O)CCc1ccccc1-3 | 32.3 | 17.8 | 83.0* | -0.7 | 14.7
